The source made the active and inactive calls. The calls are words filed in the database; no cut-off is given here.
Legend:
Mus musculus [1] = assay: Analgesic activity in CFA-induced thermal hyperalgesia C57BL/6 mouse model assessed as reduction in CFA-induced ipsilateral paw withdrawal latency at 3 mg/kg, iv treated at 24 hrs post CFA injection measured at 60 to 90 mins post dose; assay type: functional, organism-based
Mus musculus [2] = assay: Effect on thermal nociception of the contralateral paw in CFA-induced thermal hyperalgesia C57BL/6 mouse model at 10 to 100 ug administered as intraplantar injection treated at 24 hrs post CFA injection measure up to 120 mins; assay type: ADME, organism-based; conditions: in vivo, other
[3] = target: Transient receptor potential cation channel subfamily V member 1 (Rattus norvegicus) (UniProt O35433); assay: Modulatory activity against TRPV1 in Wistar rat neonatal dorsal root ganglia assessed as reduction in capsaicin-evoked action potential by measuring mean spike frequency ratio (P2/P1) at 10 uM by microelectrode array analysis (reference value: 0.87 +/- 0.04)
Procedure, shortened: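 Capsaicin-evoked action potential firing recorded with test agent at 10 µM. Response expressed as the P2/P1 mean spike frequency ratio.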

Mus musculus [4] = assay: Antipruritic activity in C57BL/6 mouse histaminergic pruritus model assessed as reduction in licking behavior at 100 ug administered as intraplantar injection pretreated for 30 mins followed by histamine addition measured 10 to 20 mins post histamine instillation; assay type: functional, organism-based
Mus musculus [5] = assay: Analgesic activity in CFA-induced thermal hyperalgesia C57BL/6 mouse model assessed as reduction in CFA-induced ipsilateral paw withdrawal latency at 10 mg/kg, iv treated at 24 hrs post CFA injection measured at 60 mins post dose; assay type: functional, organism-based
Mus musculus [6] = assay: (§1) Analgesic activity in CFA-induced thermal hyperalgesia C57BL/6 mouse model assessed as reduction in latency time required to elicit paw withdrawal in response to radiant heat applied to the plantar surface of a hind paw administered as intraplantar injection treated at 24 hrs post CFA injection measured every 30 mins up to 120 mins post dose; assay type: functional, organism-based
Liver carboxylesterase 1 = target: T1, Liver carboxylesterase 1 (Homo sapiens, UniProt P23141); assay: Drug metabolism assessed as recombinant human CE1-mediated compound hydrolysis by measuring rate constant at 50 uM up to 30 mins by LC-UV analysis; assay type: ADME; conditions: 0.5 h
T1 sequence (P23141 whole entry): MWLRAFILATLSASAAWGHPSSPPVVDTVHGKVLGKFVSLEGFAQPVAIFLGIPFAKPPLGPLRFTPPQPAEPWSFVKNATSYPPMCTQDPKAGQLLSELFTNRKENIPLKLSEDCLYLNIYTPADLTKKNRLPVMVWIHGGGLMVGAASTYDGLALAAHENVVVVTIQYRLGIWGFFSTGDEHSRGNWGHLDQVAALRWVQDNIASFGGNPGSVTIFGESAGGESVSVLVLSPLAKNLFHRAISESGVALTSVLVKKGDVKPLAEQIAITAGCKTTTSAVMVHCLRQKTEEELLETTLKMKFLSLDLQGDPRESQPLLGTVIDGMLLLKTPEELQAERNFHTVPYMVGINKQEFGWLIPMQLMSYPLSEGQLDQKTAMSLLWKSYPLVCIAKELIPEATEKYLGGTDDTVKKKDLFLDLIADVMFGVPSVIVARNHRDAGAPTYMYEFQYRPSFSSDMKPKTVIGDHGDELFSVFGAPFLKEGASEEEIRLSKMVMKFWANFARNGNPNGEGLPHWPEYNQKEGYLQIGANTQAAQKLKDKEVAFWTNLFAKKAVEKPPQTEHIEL
Procedure, shortened: (§2)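 Recombinant human carboxylesterase isoforms 1 and 2 were each incubated with the test ester. Hydrolysis was followed by HPLC-UV, tracking the disappearance of the substrate over incubation time relative to the initial amount. Chromatograms were also checked for peaks of the expected hydrolysis metabolites.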

[7] = Drug metabolism in human HaCaT cells assessed as residual substrate levels at 25 uM up to 240 mins by HPLC-UV analysis; assay type: ADME, cell-based; conditions: read-out: Stability
[8] = Drug metabolism in human keratinocytes assessed as residual substrate levels at 50 uM up to 120 mins by HPLC-UV analysis; assay type: ADME, cell-based, Keratinocyte; conditions: read-out: Stability
Cocaine esterase = target: T2, Cocaine esterase (Homo sapiens, UniProt O00748); assay: Drug metabolism assessed as recombinant human CE2-mediated compound hydrolysis by measuring rate constant at 50 uM up to 30 mins by LC-UV analysis; assay type: ADME; conditions: 0.5 h; procedure, shortened: as §2
T2 sequence (O00748 whole entry): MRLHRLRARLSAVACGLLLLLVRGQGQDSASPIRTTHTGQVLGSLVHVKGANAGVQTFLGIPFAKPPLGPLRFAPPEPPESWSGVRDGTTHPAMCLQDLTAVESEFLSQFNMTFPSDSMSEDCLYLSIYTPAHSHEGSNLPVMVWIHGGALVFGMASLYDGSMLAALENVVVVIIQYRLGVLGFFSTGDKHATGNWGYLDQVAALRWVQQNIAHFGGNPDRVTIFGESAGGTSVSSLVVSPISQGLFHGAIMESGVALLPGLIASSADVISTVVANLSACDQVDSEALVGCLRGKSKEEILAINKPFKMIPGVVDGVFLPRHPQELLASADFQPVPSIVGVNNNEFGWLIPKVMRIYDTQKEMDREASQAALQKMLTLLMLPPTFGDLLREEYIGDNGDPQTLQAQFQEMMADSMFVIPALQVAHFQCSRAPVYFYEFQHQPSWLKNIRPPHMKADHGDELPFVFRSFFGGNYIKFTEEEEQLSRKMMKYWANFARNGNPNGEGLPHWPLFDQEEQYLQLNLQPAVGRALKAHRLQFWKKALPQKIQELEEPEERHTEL

Mus musculus [9] = assay: Effect on thermal nociception of the contralateral paw in CFA-induced thermal hyperalgesia C57BL/6 mouse model at 1 to 10 mg/kg, iv treated at 24 hrs post CFA injection; assay type: ADME, organism-based; conditions: in vivo
Mus musculus [10] = assay: Analgesic activity in CFA-induced thermal hyperalgesia C57BL/6 mouse model assessed as reduction in CFA-induced ipsilateral paw withdrawal latency at 1 mg/kg, iv treated at 24 hrs post CFA injection measured at 30 to 60 mins post dose; assay type: functional, organism-based
Mus musculus [11] = assay: as §1, with “hind paw at 10 to 100 ug administered as” for “hind paw administered as”, “injection measured at 90 mins post” for “injection measured every 30 mins up to 120 mins post”; assay type: functional, organism-based
[12] = Drug metabolism in human liver cytosol assessed as sulfate conjugate formation at 50 uM in presence of UDPGA after 60 mins by LC-ESI-MS analysis; assay type: ADME, subcellular; conditions: 1 h
[13] = target: Transient receptor potential cation channel subfamily V member 1 (Rattus norvegicus) (UniProt O35433); assay: Inhibition of TRPV1 in Wistar rat neonatal dorsal root ganglia assessed as reduction in capsaicin-induced neuronal excitability by microelectrode array analysis
[14] = target: Transient receptor potential cation channel subfamily V member 1 (Homo sapiens, UniProt Q8NER1); assay: Antagonist activity at TRPV1 (unknown origin) expressed in human SH-SY5Y cells assessed as inhibition of capsaicin-induced calcium influx at 1 uM after 25 mins by Fluo-4 NW dye-based fluorescence assay relative to capsaicin; assay type: cell-based
[15] = Drug metabolism in human fibroblast cells assessed as residual substrate levels at 50 uM up to 120 mins by HPLC-UV analysis; assay type: ADME, cell-based; conditions: read-out: Stability
Mus musculus [16] = assay: Analgesic activity in CFA-induced thermal hyperalgesia C57BL/6 mouse model assessed as reduction in CFA-induced ipsilateral paw withdrawal administered intravenously treated for 24 hrs post CFA injection; assay type: functional, organism-based
[17] = Drug metabolism in human liver microsomes assessed as glucuronide metabolite formation at 50 uM in presence of UDPGA after 60 mins by LC-ESI-MS analysis; assay type: ADME, microsome; conditions: 1 h
[18] = Drug metabolism in human plasma assessed as residual substrate levels at 100 uM up to 20 mins by HPLC-UV analysis; assay type: ADME, cell-free; conditions: read-out: Stability

Sequence of Transient receptor potential cation channel subfamily V member 1 (Rattus norvegicus) (O35433 whole entry): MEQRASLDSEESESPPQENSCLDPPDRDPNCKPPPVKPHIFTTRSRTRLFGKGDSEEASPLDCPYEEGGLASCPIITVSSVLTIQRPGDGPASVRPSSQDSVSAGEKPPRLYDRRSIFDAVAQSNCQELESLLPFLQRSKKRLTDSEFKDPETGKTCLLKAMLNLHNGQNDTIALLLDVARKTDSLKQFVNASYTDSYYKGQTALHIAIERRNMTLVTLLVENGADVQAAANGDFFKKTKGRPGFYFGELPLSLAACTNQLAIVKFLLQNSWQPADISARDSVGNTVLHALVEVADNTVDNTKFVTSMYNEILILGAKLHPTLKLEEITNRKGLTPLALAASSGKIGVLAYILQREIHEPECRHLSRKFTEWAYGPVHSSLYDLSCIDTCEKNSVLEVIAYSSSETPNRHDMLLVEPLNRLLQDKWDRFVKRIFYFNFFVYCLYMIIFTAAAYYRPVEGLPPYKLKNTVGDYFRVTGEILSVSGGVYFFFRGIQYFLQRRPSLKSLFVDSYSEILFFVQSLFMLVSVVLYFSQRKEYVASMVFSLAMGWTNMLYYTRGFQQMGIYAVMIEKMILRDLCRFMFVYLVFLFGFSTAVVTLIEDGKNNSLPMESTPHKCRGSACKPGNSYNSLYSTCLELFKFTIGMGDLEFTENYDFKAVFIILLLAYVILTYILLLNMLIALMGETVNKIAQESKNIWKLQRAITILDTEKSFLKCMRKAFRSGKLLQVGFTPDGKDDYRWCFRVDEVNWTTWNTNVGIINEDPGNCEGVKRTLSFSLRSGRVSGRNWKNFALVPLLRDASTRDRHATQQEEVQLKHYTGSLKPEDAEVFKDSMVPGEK
Sequence of Transient receptor potential cation channel subfamily V member 1 (Q8NER1 whole entry): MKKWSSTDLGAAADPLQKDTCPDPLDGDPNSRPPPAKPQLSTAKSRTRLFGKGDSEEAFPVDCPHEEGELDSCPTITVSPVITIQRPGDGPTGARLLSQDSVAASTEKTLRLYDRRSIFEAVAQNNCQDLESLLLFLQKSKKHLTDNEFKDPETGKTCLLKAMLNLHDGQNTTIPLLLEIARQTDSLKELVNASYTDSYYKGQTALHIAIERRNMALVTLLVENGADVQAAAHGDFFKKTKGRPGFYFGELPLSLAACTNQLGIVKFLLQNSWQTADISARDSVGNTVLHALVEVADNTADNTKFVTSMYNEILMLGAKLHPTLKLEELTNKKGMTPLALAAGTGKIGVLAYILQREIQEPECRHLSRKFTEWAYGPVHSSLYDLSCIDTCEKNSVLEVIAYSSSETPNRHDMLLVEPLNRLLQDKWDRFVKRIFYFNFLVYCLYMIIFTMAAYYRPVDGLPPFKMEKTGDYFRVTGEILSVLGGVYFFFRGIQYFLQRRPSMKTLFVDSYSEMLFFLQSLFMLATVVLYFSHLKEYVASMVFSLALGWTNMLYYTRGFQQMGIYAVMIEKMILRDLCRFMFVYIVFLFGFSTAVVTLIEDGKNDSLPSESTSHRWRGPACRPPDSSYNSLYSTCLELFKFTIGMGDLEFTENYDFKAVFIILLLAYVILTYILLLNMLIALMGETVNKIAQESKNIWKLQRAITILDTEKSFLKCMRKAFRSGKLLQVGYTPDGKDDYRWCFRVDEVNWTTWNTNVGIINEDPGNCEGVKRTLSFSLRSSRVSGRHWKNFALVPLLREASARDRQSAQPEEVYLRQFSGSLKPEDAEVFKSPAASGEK

CCCCCCCCCCCC(=O)OCC(=O)NCc1cc(OC)c(O)cc1I
Activity (Mus musculus [1]): Active
Activity (Mus musculus [2]): Non-Toxic
Ratio [3]: 0.53
Activity (Mus musculus [4]): Active
Activity (Mus musculus [5]): Active
Activity (Mus musculus [6]): Dose-dependent effect
K (Liver carboxylesterase 1): 0.0255 min⁻¹
remaining at 4 h, 25 µM [7]: 98.6%
remaining at 2 h, 50 µM [8]: 22.6%
K (Cocaine esterase): 0.0555 min⁻¹
Activity (Mus musculus [9]): Non-Toxic
Activity (Mus musculus [10]): Active
Activity (Mus musculus [11]): Active
Drug metabolism [12]: Metabolite_Notdetected
inhibition [13]: Dose-dependent effect
inhibition [14]: 59.8%
remaining at 2 h, 50 µM [15]: 13.3%
Activity (Mus musculus [16]): Dose-dependent effect
Drug metabolism [17]: Metabolite_Notdetected
remaining at 20 min, 100 µM [18]: 82%

— ChEMBL document CHEMBL4219255, “Targeting Transient Receptor Potential Vanilloid 1 (TRPV1) Channel Softly: The Discovery of Passerini Adducts as a Topical Treatment for Inflammatory Skin Disorders” (J Med Chem, 2018)
